Active and inactive are the calls of the source. No cut-off for these calls is given here.
Key:
[1] = species: Homo sapiens; experiment: Selectivity ratio of EC50 for human 5HT2C receptor to EC50 for M1 muscarinic receptor (unknown origin) by FLIPR assay
[2] = target: T1, 5-hydroxytryptamine receptor 2C (Homo sapiens) (UniProt P28335); experiment: Ratio of EC50 for human 5HT2C receptor by calcium fiux-based fluorescence assay to […] accumulation-based TR-FRET assay; assay type: functional
T1 sequence (whole entry): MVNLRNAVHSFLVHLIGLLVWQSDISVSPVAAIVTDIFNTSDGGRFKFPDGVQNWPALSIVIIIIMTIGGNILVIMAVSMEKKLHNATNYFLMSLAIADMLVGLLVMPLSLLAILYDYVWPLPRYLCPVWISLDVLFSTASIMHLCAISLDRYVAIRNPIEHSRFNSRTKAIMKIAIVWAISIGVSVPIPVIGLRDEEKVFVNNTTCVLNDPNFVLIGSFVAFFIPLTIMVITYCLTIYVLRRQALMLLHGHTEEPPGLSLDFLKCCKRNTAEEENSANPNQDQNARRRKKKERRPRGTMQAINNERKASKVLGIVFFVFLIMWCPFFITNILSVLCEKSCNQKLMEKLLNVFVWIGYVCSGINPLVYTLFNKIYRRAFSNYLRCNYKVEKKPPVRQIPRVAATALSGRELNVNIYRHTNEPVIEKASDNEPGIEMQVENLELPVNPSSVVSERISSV

[3] = target: T1, 5-hydroxytryptamine receptor 2C (Homo sapiens); experiment: Agonist activity at human 5HT2C receptor expressed in HEK293 cells assessed as induction of intracellular calcium release by fluorescence assay relative to 5HT; assay type: functional, cell-based
Summary of the method: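 Stable polyclonal 5-HT2A or 5-HT2C HEK293 cells seeded on poly-D-lysine plates (6 × 10⁴ cells/well). Next day loaded with Fluo-4/AM for 1 h at 37 °C in HBSS/20 mM HEPES/1 mM CaCl₂/1 mM MgCl₂/2.5 mM probenecid, pH 7.4. Fluorescence (485 ex/525 em) recorded before and up to 90 s after agonist. Response relative to 5-HT on the same plate. Duplicate, at least three times.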

[4] = tested on: Mus musculus; experiment: Procognitive effect in C57BI/6J mouse assessed as time spent in familiar arm at 0.43 mg/kg, po administered 30 mins prior to acquisition trial measured after 24 hrs in presence of SB242084; assay type: functional
Summary of the method: (§1)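 Male C57Bl/6J mice aged 8 weeks, two-trial place recognition Y-maze. 3 min acquisition with two arms open; 24 h ITI; 3 min retention with all three arms open. Drug given po 30 min before acquisition, vehicle 10% HP-βCD. SB242084 2.1 mg/kg co-administered where stated; doses as free base. Readouts are % distance, arm entries and time in each arm. Familiar arms pooled; one-way ANOVA.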

[5] = tested on: Mus musculus; experiment: Procognitive effect in C57Bl/6J mouse assessed as time spent in novel arm at 0.43 mg/kg, po administered 30 mins prior to acquisition trial measured after 24 hrs in presence of SB242084; assay type: functional; summary of the method: as §1
[6] = tested on: Mus musculus; experiment: Procognitive effect in C57Bl/6J mouse assessed as number of familiar arm entry at 0.43 mg/kg, po administered 30 mins prior to acquisition trial measured after 24 hrs in presence of SB242084; assay type: functional; summary of the method: as §1
[7] = tested on: Mus musculus; experiment: Procognitive effect in C57Bl/6J mouse assessed as distance traveled in the familiar arm at 0.43 mg/kg, po administered 30 mins prior to acquisition trial measured after 24 hrs in presence of SB242084 (reference value: 31.5 +/- 2.9%); assay type: functional; summary of the method: as §1
[8] = tested on: Mus musculus; experiment: Procognitive effect in C57Bl/6J mouse assessed as time spent in familiar arm at 0.43 mg/kg, po administered 30 mins prior to acquisition trial measured after 24 hrs by Y-maze test; assay type: functional; summary of the method: as §1
[9] = tested on: Mus musculus; experiment: Procognitive effect in C57Bl/6J mouse assessed as time spent in novel arm at 0.43 mg/kg, po administered 30 mins prior to acquisition trial measured after 24 hrs by Y-maze test; assay type: functional; summary of the method: as §1
[10] = tested on: Mus musculus; experiment: Procognitive effect in C57Bl/6J mouse assessed as distance traveled in the novel arm at 0.43 mg/kg, po administered 30 mins prior to acquisition trial measured after 24 hrs by Y-maze test (reference value: 37 +/- 5.8%); assay type: functional; summary of the method: as §1
[11] = target: T2, 5-hydroxytryptamine receptor 2C (Rattus norvegicus) (UniProt P08909); experiment: Displacement of [125I]-N-(p-I-Bn)-THAZ from 5HT2C receptor in Sprague-Dawley rat midbrain membrane at 100 uM after 40 mins by autoradiography; assay type: tissue-based
T2 sequence (whole entry): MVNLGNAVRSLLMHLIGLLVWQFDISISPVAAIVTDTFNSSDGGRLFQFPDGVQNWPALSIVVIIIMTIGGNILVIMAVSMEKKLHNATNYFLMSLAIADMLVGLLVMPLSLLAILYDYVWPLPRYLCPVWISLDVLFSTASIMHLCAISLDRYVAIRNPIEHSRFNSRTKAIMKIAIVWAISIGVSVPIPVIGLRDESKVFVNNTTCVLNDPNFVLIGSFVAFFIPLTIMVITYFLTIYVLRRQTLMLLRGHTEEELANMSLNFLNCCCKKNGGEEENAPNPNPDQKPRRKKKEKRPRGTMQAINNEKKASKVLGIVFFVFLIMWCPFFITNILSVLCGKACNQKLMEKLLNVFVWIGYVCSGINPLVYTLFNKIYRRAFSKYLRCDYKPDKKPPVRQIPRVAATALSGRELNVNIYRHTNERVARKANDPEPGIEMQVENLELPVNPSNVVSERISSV

[12] = target: T2, 5-hydroxytryptamine receptor 2C (Rattus norvegicus); experiment: (§2) Displacement of [125I]-N-(p-I-Bn)-THAZ from 5HT2C receptor in rat cerebral cortex membrane after 1 hr by scintillation counting analysis; assay type: cell membranes
[13] = target: T3, 5-hydroxytryptamine receptor 2C (Rattus norvegicus, UniProt P08909); experiment: as §2; assay type: cell membranes
T3 sequence (P08909 whole entry): T2 sequence (whole entry)

[14] = target: T2, 5-hydroxytryptamine receptor 2C (Rattus norvegicus); experiment: Displacement of [125I]-N-(p-I-Bn)-THAZ from 5HT2C receptor in rat cerebellum membrane after 1 hr by scintillation counting analysis; assay type: cell membranes
[15] = target: T4, 5-hydroxytryptamine receptor 2C (Homo sapiens, UniProt P28335); experiment: Displacement of [3H]mesulergine from human 5HT2C receptor expressed in tsA201 cell membranes after 1 hr by scintillation counting analysis
T4 sequence (P28335 whole entry): T1 sequence (whole entry)

[16] = target: 5-hydroxytryptamine receptor 2A (Homo sapiens, UniProt P28223); experiment: Agonist activity at human 5HT2A receptor expressed in HEK293 cells assessed as accumulation of IP1 incubated for 1 hr at 37 degC followed by 15 mins at RT by TR-FRET assay; assay type: functional, cell-based
Sequence of 5-hydroxytryptamine receptor 2A (P28223 whole entry): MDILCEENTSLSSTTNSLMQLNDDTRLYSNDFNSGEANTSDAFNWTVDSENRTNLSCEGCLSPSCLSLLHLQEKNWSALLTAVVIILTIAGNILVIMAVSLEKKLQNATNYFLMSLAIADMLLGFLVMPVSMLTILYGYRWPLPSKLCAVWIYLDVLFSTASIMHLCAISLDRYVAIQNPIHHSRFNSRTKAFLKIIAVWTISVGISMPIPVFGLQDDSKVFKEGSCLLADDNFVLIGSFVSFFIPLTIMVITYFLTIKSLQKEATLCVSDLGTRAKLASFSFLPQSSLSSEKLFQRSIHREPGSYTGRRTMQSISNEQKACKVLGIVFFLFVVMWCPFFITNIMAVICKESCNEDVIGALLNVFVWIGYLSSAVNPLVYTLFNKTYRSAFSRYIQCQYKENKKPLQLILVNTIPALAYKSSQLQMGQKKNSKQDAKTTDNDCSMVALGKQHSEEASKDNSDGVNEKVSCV

[17] = target: T4, 5-hydroxytryptamine receptor 2C; experiment: Agonist activity at human 5HT2C receptor expressed in HEK293 cells assessed as induction of intracellular calcium release measured for 90 secs by fluorescence assay; assay type: functional, cell-based; details: read-out: EC50

Question: With `O=c1c2c(on1Cc1ccccc1)CCNCC2` as the molecule, how does the Ratio EC50 [1] read?
Answer: 20

Question: What about the Ratio EC50 [2] of the same molecule?
Answer: 2

Question: What about the Emax [3] of the same molecule?
Answer: 90%

Question: And the Activity [4]?
Answer: 31.7%

Question: What about the Activity [5] of the same molecule?
Answer: 36.6%

Question: And the Activity [6]?
Answer: 33.6%

Question: What about the Activity [7] of the same molecule?
Answer: 32.6%

Question: What about the Activity [8] of the same molecule?
Answer: 30.6%

Question: And the Activity [9]?
Answer: 38.8%

Question: And the Activity [10]?
Answer: 40.4%

Question: What about the Activity [11] of the same molecule?
Answer: Active

Question: And the Activity [12]?
Answer: Dose-dependent effect

Question: And the Ki [13]?
Answer: 724 nM

Question: What about the Activity [14] of the same molecule?
Answer: inactive

Question: What about the Ki [15] of the same molecule?
Answer: 2300 nM

Question: What about the EC50 [16] of the same molecule?
Answer: 2400 nM

Question: And the EC50 [17]?
Answer: 420 nM
